These results are taken from ChEMBL document CHEMBL1132320, “Evaluation of the desferrithiocin pharmacophore as a vector for hydroxamates” (1999).

Where “and” joins values, the source holds several entries; their conditions need not be identical. Equal values may be shown once.

Holding throughout (assay type): functional
Test [1] relates to Rattus norvegicus. Briefly: Efficiency is defined as net iron excretion in rats at the dose of 150 umol/kg administered perorally. An outline of the steps: (§1)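 Male Sprague–Dawley rats (~400 g) with bile-duct cannulas, under sodium pentobarbital (55 mg/kg ip) anesthesia, housed in metabolic cages with free water. Chelator is given as a single dose in 40% Cremophor RH-40/H2O (v/v). Bile is collected at 3-h intervals for 24 h and urine every 24 h. Iron is measured by flame atomic absorption. Efficiency = (treated minus control iron excretion)/theoretical output, as %; bile/urine split reported.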

In test [2] the test system is Monkey. Briefly: The efficiency was calculated by averaging the iron output for 4 days before the administration of the drug, subtracting these numbers from the 2-day iron clearance after the administration of the drug at the dose of 300 umol/kg administered perorally in monkeys. An outline of the steps: (§2)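 Cebus apella monkeys iron-loaded with iv iron dextran (200–300 mg Fe/kg per slow 45–60 min infusion, to about 500 mg Fe/kg), rested ≥60 days. Chelator is given in 40% Cremophor RH-40/H2O (v/v). Feces and urine are collected from 4 days before to 5 days after dosing. Iron is measured by flame atomic absorption. Efficiency = (2-day post-drug iron minus 4-day baseline average)/theoretical output, as %.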

Test [3] deals with Rattus norvegicus. Briefly: Efficiency is defined as net iron excretion in rats at the dose of 150 umol/kg administered subcutaneously. An outline of the steps: as §1
Test [4] deals with Monkey. Briefly: The efficiency was calculated by averaging the iron output for 4 days before the administration of the drug, subtracting these numbers from the 2-day iron clearance after the administration of the drug at the dose of 150 umol/kg administered perorally in monkeys. In a few lines:
as §2

Test [5] relates to Monkey. Briefly: The efficiency was calculated by averaging the iron output for 4 days before the administration of the drug, subtracting these numbers from the 2-day iron clearance after the administration of the drug at the dose of 150 umol/kg administered subcutaneously in monkeys. In a few lines: as §2
In test [6] the test system is Monkey. Briefly: The efficiency was calculated by averaging the iron output for 4 days before the administration of the drug, subtracting these numbers from the 2-day iron clearance after the administration of the drug at the dose of 225 umol/kg administered perorally in monkeys. In a few lines:
as §2

Test [7] has as its system Monkey. Briefly: The efficiency was calculated by averaging the iron output for 4 days before the administration of the drug, subtracting these numbers from the 2-day iron clearance after the administration of the drug at the dose of 300 umol/kg administered subcutaneously in monkeys. In a few lines: as §2

Consider `O=C(C1CSC(c2ncccc2O)=N1)N(O)Cc1ccccc1` (stereo not given), for which the figures for the Efficiency in test [1], in test [2] and in test [3] were 1%, under 0.5% and 1.4%, respectively.

Take `O=C(c1ccccc1O)N(O)CCOCCOCCN(O)C(=O)c1ccccc1O`: the Efficiency in test [1] was under 0.5%; in test [3], 0.8%.

As for `CN(O)C(=O)[C@H]1CSC(c2ncccc2O)=N1`, the Efficiency is reported as 6.9% in test [4]; 3.1% in test [1]; 11.7% in test [5]; 13.2% in test [2]; 5.3% in test [3].

For `CC(=O)N(O)CCCCCN(O)C(=O)[C@H]1CSC(c2ncccc2O)=N1`, the Efficiency in test [1] is 2.8%; in test [6], 3.2% and 12.8%; in test [3], 8.5%.

With `O=C(O)[C@H]1CSC(c2ncccc2O)=N1`, the Efficiency in test [4] was 4.8%; in test [1] it was 2.4%; in test [2], 8%; in test [7], 8.3%; in test [3] it was 1.8%.

On to `O=C([C@H]1CSC(c2ncccc2O)=N1)N(O)CCOCCOCCN(O)C(=O)[C@H]1CSC(c2ncccc2O)=N1`, for which the results for the Efficiency in test [1] and in test [3] were 4.6% and 20.6%, respectively.
